The structures appear in SMILES notation. Where only a bound is given, the exact number is not on record here.

Data set [1] deals with T1, Disintegrin and metalloproteinase domain-containing protein 17 (Homo sapiens, UniProt P78536). The data set can be described thus: Inhibition of ADAM17 in human SW480 cells assessed as inhibition of PMA-stimulated wild type PTK7 shedding at 25 to 100 uM after 16 hrs by Western blot analysis. It is filed as cell-based. An outline of the steps: (§1)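 PTK7 shedding tested at 25, 50 and 100 μM in PMA-stimulated cells. HT1080 fibrosarcoma cells carried the L622D PTK7 mutant uncleavable by MT1-MMP; SW480 colorectal cells expressed wild-type PTK7 endogenously. Soluble PTK7 was detected.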
T1 sequence (P78536 whole entry, the tested form may be a part): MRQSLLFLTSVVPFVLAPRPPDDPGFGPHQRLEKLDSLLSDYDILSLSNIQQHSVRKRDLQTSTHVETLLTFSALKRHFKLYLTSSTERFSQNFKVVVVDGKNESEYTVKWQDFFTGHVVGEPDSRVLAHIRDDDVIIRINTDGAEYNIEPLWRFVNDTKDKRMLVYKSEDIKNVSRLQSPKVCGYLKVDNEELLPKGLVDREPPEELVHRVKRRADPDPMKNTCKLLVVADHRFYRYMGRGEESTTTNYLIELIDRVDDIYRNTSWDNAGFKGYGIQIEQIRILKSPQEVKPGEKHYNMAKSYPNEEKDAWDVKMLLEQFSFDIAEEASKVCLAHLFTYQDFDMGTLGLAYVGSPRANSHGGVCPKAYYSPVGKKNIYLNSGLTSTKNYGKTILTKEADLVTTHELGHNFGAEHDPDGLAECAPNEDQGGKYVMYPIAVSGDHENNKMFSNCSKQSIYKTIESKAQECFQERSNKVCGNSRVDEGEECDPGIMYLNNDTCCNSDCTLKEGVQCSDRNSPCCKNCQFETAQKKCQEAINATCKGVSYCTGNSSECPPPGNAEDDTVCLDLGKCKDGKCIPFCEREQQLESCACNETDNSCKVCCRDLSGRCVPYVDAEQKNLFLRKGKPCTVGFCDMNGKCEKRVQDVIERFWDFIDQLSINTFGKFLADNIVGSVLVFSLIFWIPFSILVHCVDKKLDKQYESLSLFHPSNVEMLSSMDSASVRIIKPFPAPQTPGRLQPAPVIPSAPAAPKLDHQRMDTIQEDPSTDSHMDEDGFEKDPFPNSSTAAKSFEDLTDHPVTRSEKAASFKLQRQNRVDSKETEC
(In general: A western blot detects proteins with antibodies after separation by electrophoresis.)

The target in data set [2] is T2, Neutrophil collagenase (Homo sapiens, UniProt P22894). The data set can be described thus: Inhibition of MMP8 (unknown origin) using Mca-KLPGL-Dnp-AR as substrate preincubated for 30 mins followed by substrate addition measured after 1 hr by fluorescence assay. The method, boiled down: (§2)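 Inhibitor as 10-point 1:3 dilutions from 300 μM, 30 min at RT. Substrate added from a 30 μM 3× solution. Single fluorescence read (ex 324/em 393 nm) after 1 h at RT.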
Target sequence in this assay (P22894 whole entry): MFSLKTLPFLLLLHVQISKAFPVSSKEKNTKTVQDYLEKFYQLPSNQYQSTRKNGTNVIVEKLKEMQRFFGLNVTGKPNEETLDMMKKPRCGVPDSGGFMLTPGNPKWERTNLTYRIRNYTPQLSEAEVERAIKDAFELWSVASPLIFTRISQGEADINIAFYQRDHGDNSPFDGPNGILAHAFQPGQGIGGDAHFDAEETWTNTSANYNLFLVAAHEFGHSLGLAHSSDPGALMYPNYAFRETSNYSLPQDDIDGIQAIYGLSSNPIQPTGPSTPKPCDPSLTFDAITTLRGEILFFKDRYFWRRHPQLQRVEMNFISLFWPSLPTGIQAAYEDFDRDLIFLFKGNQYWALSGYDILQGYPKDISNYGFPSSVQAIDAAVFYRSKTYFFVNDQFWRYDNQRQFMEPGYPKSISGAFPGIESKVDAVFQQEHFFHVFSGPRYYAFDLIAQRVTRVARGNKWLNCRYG

The target in data set [3] is T1, Disintegrin and metalloproteinase domain-containing protein 17. The data set can be described thus: Inhibition of ADAM17 in HTSMC assessed as inhibition of LPS-stimulated IL-8 shedding at 10 uM preincubated for 30 mins followed by LPS challenge measured after 4 to 24 hrs by ELISA. The method, boiled down:
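HTSMCs stimulated with LPS for IL-8 release; compounds at 10 μM. Mean ± SEM, n = 3 from three independent experiments; one-way ANOVA with Dunnett post hoc test.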
In general terms: In an ELISA, binding on a coated surface is turned into a signal by an enzyme label.

The target is the same in data set [4]. The data set is described as follows: Inhibition of ADAM17 in human HT1080 cells assessed as inhibition of PMA-stimulated PTK7 L622D mutant shedding at 25 to 100 uM after 16 hrs by Western blot analysis. It is filed as cell-based. The settings on record: HT-1080. The method, boiled down: as §1
For the next data set, the system named is A549. The data set can be described thus: Cytotoxicity against human A549 cells assessed as inhibition of cell viability up to 33 uM after 72 hrs by CellTiter-Glo assay. It is filed as cell-based. Particulars: a549, 72 h. A general note: Cellular ATP, detected with luciferase, serves as a proxy for viable cell number.
Data set [5] has as its target T3, Disintegrin and metalloproteinase domain-containing protein 10 (Homo sapiens) (UniProt O14672).
T3 sequence (whole entry): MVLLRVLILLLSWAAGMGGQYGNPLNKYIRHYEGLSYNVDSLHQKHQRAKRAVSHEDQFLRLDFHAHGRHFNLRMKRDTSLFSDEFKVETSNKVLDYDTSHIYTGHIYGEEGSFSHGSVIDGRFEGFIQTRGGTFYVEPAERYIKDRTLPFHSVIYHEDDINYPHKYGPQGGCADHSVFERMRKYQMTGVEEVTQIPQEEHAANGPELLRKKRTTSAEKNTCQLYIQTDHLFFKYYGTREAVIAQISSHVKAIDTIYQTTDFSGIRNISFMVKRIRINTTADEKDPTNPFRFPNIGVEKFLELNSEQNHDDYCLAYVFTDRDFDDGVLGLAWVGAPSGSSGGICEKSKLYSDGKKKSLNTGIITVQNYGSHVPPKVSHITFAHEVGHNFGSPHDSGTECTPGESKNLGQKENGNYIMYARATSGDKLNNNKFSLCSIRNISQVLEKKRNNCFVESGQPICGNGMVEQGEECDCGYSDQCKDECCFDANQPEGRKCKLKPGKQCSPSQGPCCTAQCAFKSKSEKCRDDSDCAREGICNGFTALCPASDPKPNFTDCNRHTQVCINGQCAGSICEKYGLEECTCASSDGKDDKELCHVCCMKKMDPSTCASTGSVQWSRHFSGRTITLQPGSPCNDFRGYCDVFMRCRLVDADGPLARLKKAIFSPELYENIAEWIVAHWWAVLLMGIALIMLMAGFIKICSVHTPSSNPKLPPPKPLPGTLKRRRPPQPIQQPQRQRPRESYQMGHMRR
The data set is described as follows: Inhibition of ADAM10 in HTSMC assessed as inhibition of PMA-stimulated release of CXCL16 at 10 uM preincubated for 30 mins followed by PMA challenge measured after 4 to 24 hrs by ELISA.

Another data set relates to ADAM17 (Homo sapiens). The data set can be described thus: Inhibition of ADAM17 in human SW480 cells assessed as inhibition of PMA-stimulated wild type PTK7 shedding at 25 to 100 uM after 16 hrs by Western blot analysis.
For data set [6], the target named is T2, Neutrophil collagenase. The data set is described as follows: Inhibition of MMP8 (unknown origin) using Mca-KLPGL-Dnp-AR as substrate at 100 uM preincubated for 30 mins followed by substrate addition measured after 1 hr by fluorescence assay relative to control. The method, boiled down:
as §2
Target sequence in this assay (P22894 101-467 limits assumed): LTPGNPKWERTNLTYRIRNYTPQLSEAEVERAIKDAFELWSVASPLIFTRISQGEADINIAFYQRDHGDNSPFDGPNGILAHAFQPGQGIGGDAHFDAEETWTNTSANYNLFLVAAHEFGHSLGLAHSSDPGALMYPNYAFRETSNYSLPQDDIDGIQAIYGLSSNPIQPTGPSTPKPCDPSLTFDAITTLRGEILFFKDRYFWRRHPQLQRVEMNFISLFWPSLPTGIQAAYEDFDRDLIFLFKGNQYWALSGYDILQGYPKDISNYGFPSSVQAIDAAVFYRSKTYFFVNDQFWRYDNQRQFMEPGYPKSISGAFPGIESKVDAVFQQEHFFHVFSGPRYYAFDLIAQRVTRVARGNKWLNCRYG

The target of data set [7] is T1, Disintegrin and metalloproteinase domain-containing protein 17. The data set can be described thus: Inhibition of ADAM17 in human A549 cells assessed as inhibition of PMA-stimulated heregulin shedding at 40 uM incubated for 1 hr followed by PMA stimulation measured after 1 hr. It is filed as cell-based. An outline of the steps: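 Heregulin shedding in A549 cells, with all compounds tested at 40 μM.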

In data set [8] the target is T3, Disintegrin and metalloproteinase domain-containing protein 10 (Homo sapiens). The data set is described as follows: Inhibition of ADAM10 (unknown origin) at 100 uM preincubated for 30 mins followed by substrate addition measured every 30 mins for 2 hrs by fluorescence assay relative to control. An outline of the steps:
(§3)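 Enzyme at 30 nM (3× solution) in 10 mM Hepes, 0.001% Brij-35, pH 7.5. Inhibitor series of 10 points, 1:3, from 300 μM, preincubated 30 min at RT. Glycosylated substrate added from a 30 μM 3× solution. Fluorescence (ex 360/em 460 nm) read every 30 min for 2 h. Inhibition taken from hydrolysis rates against substrate-only and substrate-plus-enzyme wells.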

For data set [9], the target named is T1, Disintegrin and metalloproteinase domain-containing protein 17. The data set can be described thus: Inhibition of ADAM17 (unknown origin) at 100 uM preincubated for 30 mins followed by substrate addition measured every 30 mins for 2 hrs by fluorescence assay relative to control. The method, boiled down: as §3
For data set [10] the target is unchanged. The data set is described as follows: Inhibition of ADAM17 in human THP1 cells assessed as inhibition of LPS-stimulated TNFalpha cleavage at 25 uM after 1 hr by AlphaScreen assay relative to control. The data set is classed as cell-based. Particulars: THP-1. An outline of the steps: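 THP-1 cells grown in RPMI 1640 with 10% FBS and 0.05 mM 2-mercaptoethanol; 3000 cells per well. Compound given in 3% DMSO for 1 h, then LPS added (1 μg/mL final) and cells incubated overnight at 37 °C. TNFα detected by AlphaScreen using anti-TNFα acceptor beads and streptavidin donor beads, each step 1 h in the dark at RT.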

The target in data set [11] is T3, Disintegrin and metalloproteinase domain-containing protein 10 (Homo sapiens). The data set is described as follows: Inhibition of ADAM10 in human A549 cells assessed as inhibition of betacellulin shedding at 40 uM after 1 hr by ELISA. The data set is classed as cell-based. The method, boiled down:
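A549 cells were tested for betacellulin shedding at 40 μM, with Marimastat at 10 μM as control.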

In data set [12] the target is Matrix metalloproteinase-14 (Homo sapiens, UniProt P50281). The data set is described as follows: Inhibition of MMP14 (unknown origin) using Mca-KLPGL-Dnp-AR as substrate preincubated for 30 mins followed by substrate addition measured after 1 hr by fluorescence assay. The method, boiled down: as §2
The target of data set [13] is T1, Disintegrin and metalloproteinase domain-containing protein 17. The data set can be described thus: Inhibition of ADAM17 (unknown origin) preincubated for 30 mins followed by substrate addition measured every 30 mins for 2 hrs by fluorescence assay. The method, boiled down:
as §3

The target is the same in data set [14]. The data set is described as follows: Inhibition of ADAM17 in human A549 cells assessed as effect on PMA-stimulated TGFalpha shedding up to 100 uM preincubated for 1 hr followed by PMA stimulation measured after 1 hr by ELISA. It is filed as cell-based. An outline of the steps:
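TGFα shedding from PMA-treated A549 cells tested up to 100 μM. Marimastat at 10 μM served as control, with a non-PMA-treated control included; soluble TGFα measured in the supernatant.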

In the case of `CCCC[C@H]1CN([C@@H](Cc2ccc(O)cc2)CN2CCC[C@H]2CN2C(=O)C(=O)NC[C@H]2Cc2ccc3ccccc3c2)C(=O)C(=O)N1CCC12CC3CC(CC(C3)C1)C2`, the inhibition in data set [1] came to 0%; in data set [3] it was 62%; in [4] it was 0%; in data set [5], 0%; in the data set with ADAM17 (Homo sapiens), 0%; against Neutrophil collagenase [6] it was 0%. Also, the inhibition in data set [7] worked out at 0%; in data set [8], 0%; in data set [9], 100%; in [10], 57%; in [11] it was 0%; in [14] it was 0%. The concentration for half-maximal inhibition (IC50) was > 100 µM on Neutrophil collagenase [2], > 100 µM in data set [12] and 5.7 µM in data set [13]. Also, the Activity entry in the data set with A549 is on record as “Non-toxic”.

Consider `O=C1NC[C@@H](Cc2ccc(O)cc2)N(C[C@@H]2CCCN2C[C@@H](Cc2ccc3ccccc3c2)N2CC(Cc3ccc(O)cc3)N(CCC34CC5CC(CC(C5)C3)C4)C(=O)C2=O)C1=O` (single isomer, unassigned), for which the inhibition was determined as 0% in data set [1]; 36% in [3]; 25% in [4]; 0% in data set [5]; 0% in the data set with ADAM17 (Homo sapiens); 13% against Neutrophil collagenase [6]. For the same molecule, the inhibition in data set [7] came to 100%; in data set [8], 0%; in data set [9] it was 95%; in [10] it was 43%; in [11] it was 0%; in data set [14] it was 0%. The IC50 was > 100 µM against Neutrophil collagenase [2], > 100 µM in [12] and 4.2 µM in [13]. The Activity result in the data set with A549 was “Non-toxic”.

As for `O=C1NC[C@H](Cc2ccccc2)N(C[C@@H]2CCCN2C[C@@H](CC2CCCCC2)N2C[C@H](Cc3ccc(O)cc3)N(CCc3ccccc3)C(=O)C2=O)C1=O`, the inhibition was 0% in data set [1]; 18% in data set [3]; 0% in data set [4]; 0% in [5]; 0% with ADAM17 (Homo sapiens); 28% against Neutrophil collagenase [6]. The inhibition in [7] is 0%; in data set [8], 0%; in data set [9] it was 100%; in [10], 36%; in [11], 0%; in data set [14] it was 0%. For the same molecule, the concentration for half-maximal inhibition (IC50) is > 100 µM on Neutrophil collagenase [2], > 100 µM in [12] and 5.4 µM in data set [13]. In addition, the Activity entry in the data set with A549 was “Non-toxic”.

One may read the inhibition as the percentage by which the read-out fell short of the control. For orientation: IC50 means the concentration needed to halve the response being measured. Read a high IC50 as weaker potency in that assay.

For the origin of these results see ChEMBL document CHEMBL3593206, “SAR Studies of Exosite-Binding Substrate-Selective Inhibitors of A Disintegrin And Metalloprotease 17 (ADAM17) and Application as Selective in Vitro Probes” (J Med Chem, 2015).
